What was measured:
Format in all cases: functional
[1] = test system: Heligmosomoides polygyrus; assay: Anthelmintic activity ( in Vivo ) in mouse, as percentage reduction of Nematospiroides dubius at 31 PPM
In short: (§1)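 Mice infected by oral gavage with 35-40 N. dubius L3 larvae plus 5000 H. nana eggs each. From 24 h post-infection, groups of four fed compound ad lib in powdered lab chow (31-1000 ppm) for 18 days. Killed on day 19; N. dubius counted in duodenum under dissecting microscope. Percent reduction computed from mean worm counts, treated vs untreated control.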

[2] = test system: Heligmosomoides polygyrus; assay: Anthelmintic activity ( in Vivo ) in mouse, as percentage reduction of Nematospiroides dubius at 62 PPM; in short: as §1
[3] = test system: Heligmosomoides polygyrus; assay: Anthelmintic activity ( in Vivo ) in mouse, as percentage reduction of Nematospiroides dubius at 125 PPM; in short: as §1
[4] = test system: Heligmosomoides polygyrus; assay: Anthelmintic activity ( in Vivo ) in mouse, as percentage reduction of Nematospiroides dubius at 250 PPM; in short: as §1
[5] = test system: Heligmosomoides polygyrus; assay: Anthelmintic activity ( in Vivo ) in mouse, as percentage reduction of Nematospiroides dubius at 500 PPM; in short: as §1
Ovis aries [6] = assay: Anthelmintic activity (in Vivo)in sheep as percentage reduction versus control (by administration of benzimidazole-susceptible L3 larvae of Haemonchus contortus intraruminally)at 30 mg/kg po
In short: (§2)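 Sheep on lucerne/oaten chaff were infected intraruminally on day 0 with benzimidazole-susceptible L3 larvae (H. contortus 6000, O. circumcincta 8000, T. colubriformis 8000). They were allocated on day-27 faecal egg counts and weight (n = 4-7). A single intraruminal dose in 0.5% Na CMC/0.9% saline was given on day 28, with an untreated control per assay. On day 35, adult worms in abomasum and small intestine were counted as % reduction vs control.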

Ovis aries [7] = assay: Anthelmintic activity (in Vivo)in sheep as percentage reduction versus control (by administration of […] L3 larvae of Trichostrongylus colubriformis intraruminally) at 30 mg/kg po (Benzimidazole resistant strain)
In short: (§3)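 Sheep fed lucerne/oaten chaff were infected intraruminally with L3 larvae of a drug-resistant strain (benzimidazole-resistant; for O. circumcincta, benzimidazole-, levamisole- and morantel-resistant). They were grouped by faecal egg counts (n = 4-7) and dosed once intraruminally on day 28 in 0.5% Na CMC/saline. Adult worms were counted on day 35 as % reduction vs untreated control.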

Ovis aries [8] = assay: Anthelmintic activity (in Vivo)in sheep as percentage reduction versus control (by administration of […] L3 larvae of Haemonchus contortus intraruminally)at 30 mg/kg po (Benzimidazole resistant strain); in short: as §3
Ovis aries [9] = assay: Anthelmintic activity (in Vivo)in sheep as percentage reduction versus control (by administration of benzimidazole-susceptible L3 larvae of Trichostrongylus colubriformis intraruminally) at 15 mg/kg po; in short: as §2
Ovis aries [10] = assay: Anthelmintic activity (in Vivo)in sheep as percentage reduction versus control (by administration of benzimidazole-susceptible L3 larvae of Ostertagia circumcincta intraruminally)at 30 mg/kg po; in short: as §2
Ovis aries [11] = assay: Anthelmintic activity (in Vivo) in sheep as percentage reduction versus control (by administration of […] L3 larvae of Ostertagia circumcincta intraruminally)at 30 mg/kg po (Benzimidazole, levamisole and morantel resistant strain); in short: as §3
Ovis aries [12] = assay: Anthelmintic activity (in Vivo)in sheep as percentage reduction versus control (by administration of benzimidazole-susceptible L3 larvae of Ostertagia circumcincta intraruminally)at 15 mg/kg po; in short: as §2
Ovis aries [13] = assay: Anthelmintic activity (in Vivo)in sheep as percentage reduction versus control (by administration of benzimidazole-susceptible L3 larvae of Trichostrongylus colubriformis intraruminally) at 30 mg/kg po; in short: as §2
Ovis aries [14] = assay: Anthelmintic activity (in Vivo)in sheep as percentage reduction versus control (by administration of benzimidazole-susceptible L3 larvae of Haemonchus contortus intraruminally)at 15 mg/kg po; in short: as §2
Ovis aries [15] = assay: Anthelmintic activity (in Vivo)in sheep as percentage reduction versus control (by administration of benzimidazole-susceptible L3 larvae of H contortus intraruminally)at 10 mg/kg po; in short: as §2
Ovis aries [16] = assay: Anthelmintic activity (in Vivo)in sheep as percentage reduction versus control (by administration of benzimidazole-susceptible L3 larvae of T colubriformis intraruminally) at 5 mg/kg po; in short: as §2
Ovis aries [17] = assay: Anthelmintic activity (in Vivo)in sheep as percentage reduction versus control (by administration of benzimidazole-susceptible L3 larvae of O circumcincta intraruminally)at 5 mg/kg po; in short: as §2
Ovis aries [18] = assay: Anthelmintic activity (in Vivo)in sheep as percentage reduction versus control (by administration of benzimidazole-susceptible L3 larvae of O circumcincta intraruminally)at 10 mg/kg po; in short: as §2
Ovis aries [19] = assay: Anthelmintic activity (in Vivo)in sheep as percentage reduction versus control (by administration of benzimidazole-susceptible L3 larvae of H contortus intraruminally)at 5 mg/kg po; in short: as §2
Ovis aries [20] = assay: Anthelmintic activity (in Vivo)in sheep as percentage reduction versus control (by administration of benzimidazole-susceptible L3 larvae of T colubriformis intraruminally) at 10 mg/kg po; in short: as §2
Ovis aries [21] = assay: Anthelmintic activity (in Vivo)in sheep as percentage reduction versus control (by administration of benzimidazole-susceptible L3 larvae of Haemonchus contortus intraruminally)at 16.4 mg/kg po; in short: as §2
Ovis aries [22] = assay: Anthelmintic activity (in Vivo)in sheep as percentage reduction versus control (by administration of benzimidazole-susceptible L3 larvae of Ostertagia circumcincta intraruminally)at 16.4 mg/kg po; in short: as §2
Ovis aries [23] = assay: Anthelmintic activity (in Vivo)in sheep as percentage reduction versus control (by administration of benzimidazole-susceptible L3 larvae of Trichostrongylus colubriformis intraruminally) at 16.4 mg/kg po; in short: as §2
Ovis aries [24] = assay: Anthelmintic activity (in Vivo)in sheep as percentage reduction versus control (by administration of benzimidazole-susceptible L3 larvae of Trichostrongylus colubriformis intraruminally) at 10.9 mg/kg po; in short: as §2
Ovis aries [25] = assay: Anthelmintic activity (in Vivo)in sheep as percentage reduction versus control (by administration of benzimidazole-susceptible L3 larvae of Haemonchus contortus intraruminally)at 10.9 mg/kg po; in short: as §2
Ovis aries [26] = assay: Anthelmintic activity (in Vivo)in sheep as percentage reduction versus control (by administration of benzimidazole-susceptible L3 larvae of Ostertagia circumcincta intraruminally)at 10.9 mg/kg po; in short: as §2
[27] = test system: Heligmosomoides polygyrus; assay: Anthelmintic activity ( in Vivo ) in mouse, as percentage reduction of Nematospiroides dubius at 1000 PPM; in short: as §1
Ovis aries [28] = assay: Anthelmintic activity (in Vivo)in sheep as percentage reduction versus control (by administration of benzimidazole-susceptible L3 larvae of Ostertagia circumcincta intraruminally)at 10 mg/kg po; in short: as §2
Ovis aries [29] = assay: Anthelmintic activity (in Vivo)in sheep as percentage reduction versus control (by administration of benzimidazole-susceptible L3 larvae of Haemonchus contortus intraruminally)at 10 mg/kg po; in short: as §2
Ovis aries [30] = assay: Anthelmintic activity (in Vivo)in sheep as percentage reduction versus control (by administration of benzimidazole-susceptible L3 larvae of Ostertagia circumcincta intraruminally)at 5 mg/kg po; in short: as §2
Ovis aries [31] = assay: Anthelmintic activity (in Vivo)in sheep as percentage reduction versus control (by administration of benzimidazole-susceptible L3 larvae of Trichostrongylus colubriformis intraruminally) at 5 mg/kg po; in short: as §2
Ovis aries [32] = assay: Anthelmintic activity (in Vivo)in sheep as percentage reduction versus control (by administration of benzimidazole-susceptible L3 larvae of Trichostrongylus colubriformis intraruminally) at 10 mg/kg po; in short: as §2
Ovis aries [33] = assay: Anthelmintic activity (in Vivo)in sheep as percentage reduction versus control (by administration of benzimidazole-susceptible L3 larvae of Haemonchus contortus intraruminally)at 5 mg/kg po; in short: as §2

SMILES | Reduction [2] | Reduction [3] | Reduction [4] | Reduction [5] | also measured
COC(=O)Nc1nc2cc([S+]([O-])c3ccccc3)ccc2[nH]1 (centres undefined) [OXFENDAZOLE] | 100% | 100% |  |  | Reduction [1]: 100%
O=C(NC(=O)c1ccc(I)cc1)Nc1cccc(C2CN3CCSC3=N2)c1 (centres undefined) |  |  | 0% |  | 
c1ccc([C@H]2CN3CCSC3=N2)cc1 [LEVAMISOLE] | 100% |  |  | 100% | Reduction [1]: 60%
O=C(NC(=O)c1ccccc1[N+](=O)[O-])Nc1cccc(C2CN3CCSC3=N2)c1 (centres undefined) |  |  |  | 0% | 
O=C(NC(=O)c1ccc(C(F)(F)F)cc1)Nc1cccc(C2CN3CCSC3=N2)c1 (centres undefined) | 43% | 96% | 100% | 100% | Reduction [1]: 0%
O=C(NC(=O)c1c(F)cccc1F)Nc1cccc(C2CN3CCSC3=N2)c1 (centres undefined) | 0% | 76% | 100% | 100% | Reduction (Ovis aries [6]): 98%; Reduction (Ovis aries [7]): 92%; Reduction (Ovis aries [8]): 100%; Reduction (Ovis aries [9]): 100%; Reduction (Ovis aries [10]): 93%; Reduction (Ovis aries [11]): 55%; Reduction (Ovis aries [12]): 75%; Reduction (Ovis aries [13]): 99%; Reduction (Ovis aries [14]): 92%
O=C(NC(=O)c1cc(F)cc(F)c1)Nc1cccc(C2CN3CCSC3=N2)c1 (centres undefined) |  |  |  | 0% | 
N#Cc1ccc(C(=O)NC(=O)Nc2cccc(C3CN4CCSC4=N3)c2)cc1 (centres undefined) |  |  | 0% |  | 
O=C(NC(=O)c1cccc([N+](=O)[O-])c1)Nc1cccc(C2CN3CCSC3=N2)c1 (centres undefined) |  |  | 0% |  | 
O=C(NC(=O)c1ccc(C(F)(F)F)cc1)Nc1cccc([C@H]2CN3CCSC3=N2)c1 |  | 0% | 43% |  | Reduction (Ovis aries [15]): 59%; Reduction (Ovis aries [16]): 15%; Reduction (Ovis aries [17]): 33%; Reduction (Ovis aries [18]): 29%; Reduction (Ovis aries [19]): 27%; Reduction (Ovis aries [20]): 40%
Cl.O=C(NC(=O)c1c(F)cccc1F)Nc1cccc(C2CN3CCSC3=N2)c1 (centres undefined) |  |  |  |  | Reduction (Ovis aries [21]): 78%; Reduction (Ovis aries [22]): 82%; Reduction (Ovis aries [23]): 99%; Reduction (Ovis aries [24]): 93%; Reduction (Ovis aries [25]): 64%; Reduction (Ovis aries [26]): 52%
CC(C)(C)c1ccc(C(=O)NC(=O)Nc2cccc(C3CN4CCSC4=N3)c2)cc1 (centres undefined) |  |  | 0% |  | 
O=C(NC(=O)c1ccc(Cl)cc1)Nc1cccc(C2CN3CCSC3=N2)c1 (centres undefined) |  |  |  | 0% | 
O=C(NC(=O)c1ccc([N+](=O)[O-])cc1)Nc1cccc(C2CN3CCSC3=N2)c1 (centres undefined) |  |  |  |  | Reduction [27]: 0%
O=C(NC(=O)c1ccc(OC(F)(F)F)cc1)Nc1cccc(C2CN3CCSC3=N2)c1 (centres undefined) |  |  | 0% |  | 
O=C(NC(=O)c1ccc(F)cc1)Nc1cccc(C2CN3CCSC3=N2)c1 (centres undefined) |  |  | 0% | 43% | 
O=C(NC(=O)c1ccc(C(=O)c2ccccc2)cc1)Nc1cccc(C2CN3CCSC3=N2)c1 (centres undefined) |  |  | 0% |  | Reduction [27]: 100%
c1ccc(C2CN3CCSC3=N2)cc1 (centres undefined) [TETRAMISOLE] | 0% | 100% |  | 100% | 
O=C(NC(=O)c1ccccc1F)Nc1cccc(C2CN3CCSC3=N2)c1 (centres undefined) | 40% | 95% |  |  | Reduction [1]: 0%
COc1ccccc1C(=O)NC(=O)Nc1cccc(C2CN3CCSC3=N2)c1 (centres undefined) |  |  | 0% |  | 
O=C(NC(=O)c1ccccc1Cl)Nc1cccc(C2CN3CCSC3=N2)c1 (centres undefined) | 0% | 56% | 100% |  | 
COc1ccc(C(=O)NC(=O)Nc2cccc(C3CN4CCSC4=N3)c2)cc1 (centres undefined) |  |  |  |  | Reduction [27]: 0%
O=C(NC(=O)c1ccccc1)Nc1cccc(C2CN3CCSC3=N2)c1 (centres undefined) |  |  |  | 0% | Reduction [27]: 59%
O=C(NC(=O)c1c(Cl)cccc1Cl)Nc1cccc(C2CN3CCSC3=N2)c1 (centres undefined) |  |  |  | 0% | Reduction [27]: 56%
O=C(NC(=O)c1c(F)cccc1F)Nc1cccc([C@H]2CN3CCSC3=N2)c1 | 0% | 26% | 100% | 100% | Reduction (Ovis aries [28]): 64%; Reduction (Ovis aries [29]): 90%; Reduction (Ovis aries [30]): 56%; Reduction (Ovis aries [9]): 98%; Reduction (Ovis aries [31]): 75%; Reduction (Ovis aries [32]): 96%; Reduction (Ovis aries [33]): 74%; Reduction (Ovis aries [12]): 74%; Reduction (Ovis aries [14]): 86%
